Data published in ChEMBL document CHEMBL3804807, “Purine analogs as phosphatidylinositol 4-kinase IIIβ inhibitors” (Bioorg Med Chem Lett, 2016).

Experiments:
Homo sapiens [1] = species on record: Homo sapiens; test: Inhibition of PI4K3 beta (unknown origin) assessed as residual activity at 10 uM by ADP-Glo assay relative to control
Summary of the method: (§1)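 PI4K IIIα and PI4K IIIβ activity read by ADP-Glo assay. Each compound was tested at a single concentration of 10 μM, and residual enzyme activity was expressed relative to control.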

[2] = Cytotoxicity against human HeLa cells; assay type: cell-based
Homo sapiens [3] = species on record: Homo sapiens; test: Inhibition of PI4K3 alpha (unknown origin) at 10 uM by ADP-Glo assay relative to control; summary of the method: as §1
Coxsackievirus B3 = test: Antiviral activity against Human coxsackievirus B3; assay type: functional, organism-based; conditions: Enterovirus B
Hepatitis C virus = test: Antiviral activity against Hepatitis C virus subtype 1b; assay type: functional, organism-based, Hepacivirus hominis; conditions: genotype 1b
[4] = Inhibition of PI4K3 beta (unknown origin) by ADP-Glo assay; design: species or system Homo sapiens
Human rhinovirus sp. = test: Antiviral activity against Human rhinovirus; assay type: functional, organism-based

| Activity (Homo sapiens [1]) [%] | inhibition (Homo sapiens [3]) [%] | EC50 (Coxsackievirus B3) [µM] | EC50 (Hepatitis C virus) [µM] | IC50 [4] [µM] | EC50 (Human rhinovirus sp.) [µM] | SMILES | CC50 [2] [µM] |
| --- | --- | --- | --- | --- | --- | --- | --- |
| 13 | < 50 | 5 | 19 | 1.61 | 28 | COc1ccc(-n2c(C)nc3c(NCCN4CCOCC4)ncnc32)cc1OC | > 50 |
| 79 | < 50 | > 50 | > 44 | – | > 50 | COc1ccc(-n2c(C3CCCCC3)nc3c(NCCN4CCOCC4)nc(C)nc32)cc1OC | > 50 |
| 67 | < 50 | > 50 | 5 | – | 9 | COc1ccc(-n2c(C)nc3c(NCCN4CCOCC4)nc(-c4cccc(Cl)c4)nc32)cc1OC | > 50 |
| 18 | < 50 | > 50 | 13 | 1.91 | 26 | C#Cc1nc(NCCN2CCOCC2)c2nc(C)n(-c3ccc(OC)c(OC)c3)c2n1 | > 50 |
| 46 | < 50 | – | 23 | – | > 50 | COc1ccc(-n2c(C)nc3c(NCCN4CCOCC4)nc(-c4ccsc4)nc32)cc1OC | > 50 |
| 78 | < 50 | > 50 | > 44 | – | > 50 | COc1ccc(-n2c(-c3ccc(F)cc3)nc3c(NCCN4CCOCC4)nc(C)nc32)cc1OC | > 50 |
| 25 | < 50 | 19 | 40 | 1.44 | 49 | COc1ccc(-n2c(C)nc3c(NCCN4CCOCC4)nc(N)nc32)cc1OC | > 50 |
| 62 | < 50 | > 50 | > 44 | – | – | COc1ccc(-n2c(CO)nc3c(NCCN4CCOCC4)nc(C)nc32)cc1OC | > 50 |
| 17 | < 50 | 11 | 6.7 | 5.2 | 25 | COc1ccc(-n2c(Br)nc3c(NCCN4CCOCC4)nc(C)nc32)cc1OC | > 50 |
| 126 | < 50 | > 50 | 43 | – | > 50 | COc1ccc(Cn2c(C)nc3c(NCCN4CCOCC4)nc(C)nc32)cc1OC | > 50 |
| 112 | < 50 | – | > 44 | – | 9.6 | COc1ccc(-n2c(-c3ccc(OCc4ccccc4)cc3)nc3c(NCCN4CCOCC4)nc(C)nc32)cc1OC | 26 |
| 99 | < 50 | > 50 | > 44 | – | > 50 | COc1ccc(-n2c(C(F)(F)F)nc3c(NCCN4CCOCC4)nc(C)nc32)cc1OC | > 50 |
| 31 | < 50 | 26 | 33 | – | – | COc1ccc(-n2nnc3c(NCCN4CCOCC4)nc(C)nc32)cc1OC | > 50 |
| 14 | < 50 | 8 | > 44 | 0.91 | 40 | COc1ccc(-n2c(C)nc3c(NCCN4CCOCC4)nc(C)nc32)cc1OC | > 50 |
| 66 | < 50 | 27 | 4.4 | – | 3.4 | COc1ccc(-n2c(C)nc3c(NCCN4CCOCC4)nc(-c4ccc(F)cc4)nc32)cc1OC | > 50 |
| 97 | < 50 | > 50 | > 44 | – | > 50 | COc1ccc(-n2c(-c3ccc(C#N)cc3)nc3c(NCCN4CCOCC4)nc(C)nc32)cc1OC | > 50 |
| 24 | < 50 | > 50 | 14 | 2.07 | 31 | COc1ccc(-n2c(C)nc3c(NCCN4CCOCC4)nc(C#N)nc32)cc1OC | > 50 |
| 103 | < 50 | > 50 | > 44 | – | > 50 | COc1ccc(-n2c(-c3ccc(CO)cc3)nc3c(NCCN4CCOCC4)nc(C)nc32)cc1OC | > 50 |
| 94 | < 50 | > 50 | > 44 | – | > 50 | COc1ccc(-n2c(-c3ccsc3)nc3c(NCCN4CCOCC4)nc(C)nc32)cc1OC | > 50 |

| Activity (Homo sapiens [1]) [%] | inhibition (Homo sapiens [3]) [%] | EC50 (Coxsackievirus B3) [µM] | EC50 (Hepatitis C virus) [µM] | IC50 [4] [µM] | EC50 (Human rhinovirus sp.) [µM] | SMILES | CC50 [2] [µM] |
| --- | --- | --- | --- | --- | --- | --- | --- |
| 86 | < 50 | > 50 | > 44 | – | > 50 | COc1ccc(-n2c(OC)nc3c(NCCN4CCOCC4)nc(C)nc32)cc1OC | > 50 |
| 18 | < 50 | 1.8 | 1.3 | 2.37 | 3 | COc1ccc(-n2c(C)nc3c(NCCN4CCOCC4)nc(-c4ccc(O)cc4)nc32)cc1OC | > 50 |
| 125 | < 50 | > 50 | > 44 | – | > 50 | COc1ccc(-n2c(-c3ccc(O)cc3)nc3c(NCCN4CCOCC4)nc(C)nc32)cc1OC | > 50 |
| 16 | < 50 | 1.1 | 3.8 | 1.09 | 3.3 | COc1ccc(-n2c(C)nc3c(NCCN4CCOCC4)nc(-c4cccc(C(=O)N(C)C)c4)nc32)cc1OC | > 50 |
| 75 | < 50 | > 50 | > 44 | – | > 50 | COc1ccc(-n2c(C3CC=CCC3)nc3c(NCCN4CCOCC4)nc(C)nc32)cc1OC (centres undefined) | > 50 |
| 26 | < 50 | 34 | 11.5 | – | – | COc1ccc(-n2cnc3c(NCCN4CCOCC4)nc(C)nc32)cc1OC | > 50 |
| 96 | < 50 | > 50 | 30 | – | > 50 | COc1ccc(-n2c(C#Cc3ccccc3)nc3c(NCCN4CCOCC4)nc(C)nc32)cc1OC | > 50 |
| 38 | < 50 | 40 | 20 | – | > 50 | COc1ccc(-n2c(I)nc3c(NCCN4CCOCC4)nc(C)nc32)cc1OC | > 50 |
| 97 | < 50 | 9.9 | 3.9 | – | 3 | COc1ccc(-n2c(C)nc3c(NCCN4CCOCC4)nc(-c4ccc(C#N)cc4)nc32)cc1OC | > 50 |
| 138 | < 50 | > 50 | > 44 | – | > 50 | COc1ccc(-n2c(-c3ccc(C=O)cc3)nc3c(NCCN4CCOCC4)nc(C)nc32)cc1OC | > 50 |
| 65 | < 50 | > 50 | > 44 | – | – | COc1ccc(-n2c(C(C)C)nc3c(NCCN4CCOCC4)nc(C)nc32)cc1OC | > 50 |
| 36 | < 50 | 14 | 15 | – | 3.3 | COc1ccc(-n2c(C)nc3c(NCCN4CCOCC4)nc(-c4cccnc4)nc32)cc1OC | > 50 |
| 74 | < 50 | > 50 | 22 | – | – | COc1ccc(-n2ccc3c(NCCN4CCOCC4)ncnc32)cc1OC | > 50 |
| 41 | < 50 | > 50 | 32 | – | – | COc1ccc(-n2nnc3c(NCCN4CCOCC4)ncnc32)cc1OC | > 50 |
| 33 | < 50 | 9 | 10 | – | 16 | COc1ccc(-n2c(C)nc3c(NCCN4CCOCC4)nc(I)nc32)cc1OC | > 50 |
| 14 | < 50 | 1.6 | 5.9 | 2.14 | 9.3 | COc1ccc(-n2c(C)nc3c(NCCN4CCOCC4)nc(-c4cccc(NC(C)=O)c4)nc32)cc1OC | > 50 |
| 15 | < 50 | > 50 | 6 | 2.99 | 16 | COc1nc(NCCN2CCOCC2)c2nc(C)n(-c3ccc(OC)c(OC)c3)c2n1 | > 50 |
| 58 | < 50 | 5 | 6 | – | 8 | COc1ccc(-n2c(C)nc3c(NCCN4CCOCC4)nc(C#Cc4ccccc4)nc32)cc1OC | 48 |
